Screening results deposited in PubChem by several laboratories.
An excerpt weighted towards active compounds, which were near 7.6% of everything screened.
DAT uptake mod: human DAT dopamine uptake with cocaine, either direction; 110,000 compounds, 1.3% hits; LLC-PK1 hDAT cells, [14C]-dopamine uptake with cocaine IC80; actives deviate in either direction; AID 449768; B-score at 10 µM; Q01959;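 active means Z score or B-score, a plate-position-corrected score, falls beyond the plate's 99.7% confidence bounds, in either direction; inactive means both scores lie inside the 99.7% bounds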;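 further: scored against the spread of the other compound wells on the same plate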
M1 ag: M1 muscarinic receptor agonism | CHO-M1 cells, Fluo-4 calcium fluorescence, agonist mode; active compounds read high | B-score at 10 µM | 64,000 compounds, 3% hits;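 active means fluorescence rise, raw or as B-score row- and column-corrected plate score, outside the 99.7% band of its plate's samples, either direction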
HEK293 NFkB inh: lowers PMA/ionomycin-induced NF-kB signal in HEK293 cells | HEK-293 NF-kB luciferase reporter, luminescence | inhibition, % at 3 µM | 62,000 compounds, 0.21% hits | AID 465;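 active means inhibition above the mean of all tested compounds plus 3 SD, cut at about 40% in these data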;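 further: 0% = stimulated DMSO wells and 100% = 10 µM reference inhibitor 5653914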
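Material: HEK-293 cells with stable firefly luciferase reporter driven by four HIV NF-kB elements / Also added: PMA plus ionomycin mix as NF-kB-activating stimulus / Compound dosing: 3 µM once, 0.30% DMSO / Times: 1 h pretreatment, 16 h stimulation, 37 °C / Signal: luminescence / Evaluation: per-plate % inhibition versus controls / Benchmarks: DMSO and 10 µM reference inhibitor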
D1 allo mod: D1 dopamine receptor (human) allosteric modulation; 58,000 compounds, 5.9% hits; B-score at 10 µM; HEK293 D1, CRE-luciferase, dopamine EC30 potentiation; actives deviate in either direction; P21728;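 active means luminescence count or its row- and column-corrected plate score outside the 99.7% band of the plate's sample wells, on either side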
M1 antag: M1 muscarinic receptor (rat) antagonism | B-score at 10 µM | CHO-M1 cells, Fluo-4 calcium, ACh EC80 antagonist mode; active compounds read low | P08482 | 64,000 compounds, 3.4% hits | AID 628;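 active means calcium fluorescence response, raw or row-and-column corrected B-score, differing from the plate sample mean either way at a set confidence level, mostly lower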
Target sequence (P08482 whole entry, looked up): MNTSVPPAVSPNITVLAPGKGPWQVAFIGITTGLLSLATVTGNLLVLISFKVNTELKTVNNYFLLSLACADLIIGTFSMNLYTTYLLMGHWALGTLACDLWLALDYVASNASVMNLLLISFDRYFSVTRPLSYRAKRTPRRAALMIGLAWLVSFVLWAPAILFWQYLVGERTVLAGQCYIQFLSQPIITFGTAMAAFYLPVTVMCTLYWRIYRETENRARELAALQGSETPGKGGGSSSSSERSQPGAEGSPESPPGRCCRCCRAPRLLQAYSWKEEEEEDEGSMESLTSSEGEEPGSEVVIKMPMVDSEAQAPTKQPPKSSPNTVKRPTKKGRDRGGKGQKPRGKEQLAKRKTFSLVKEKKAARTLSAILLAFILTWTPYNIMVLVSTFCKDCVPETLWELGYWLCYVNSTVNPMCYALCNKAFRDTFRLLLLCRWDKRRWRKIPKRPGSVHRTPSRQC
Jurkat tox 60K: cytotoxic compounds reducing Jurkat cell viability; Jurkat E6.1 viability, ATP luminescence, 48 h; inhibition, % at 4 µM; 56,000 compounds, 1.2% hits; AID 463;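 active means inhibition above the mean inhibition of all tested compounds plus 3 SD, cut at about 28% in these data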
M1 antag confirm: confirmation of rat M1 muscarinic receptor antagonists; shares compounds with M1 antag; CHO-M1 cells, Fluo-4 calcium, ACh EC80 antagonism; active compounds read low; calcium response (max-min fluorescence) at 10 µM; 1,700 compounds, 43% hits; AID 677;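 active means calcium response below the same-plate mean of wells given acetylcholine alone at its 80%-effect dose, minus 3 SD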;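 further: raw fluorescence intensity difference in arbitrary instrument units and not normalized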
mGluR4 antag: mGluR4 (human) activity, M1 antagonist secondary assay. shares compounds with M1 antag. CHO-mGluR4 calcium flux, Fluo-4 fluorescence, glutamate EC80; active compounds read low. fluorescence response (max-min) at 10 µM. 1,700 compounds, 0.9% hits;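 active means fluorescence response below the plate's average for near-maximal glutamate wells, less 3 SD of those wells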;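 further: raw unnormalized fluorescence span taken in the window right after glutamate addition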
The depositor's hits bear a star.

`O=C(Cc1ccc(Cl)cc1)Nc1ccccc1CO` gave DAT uptake mod 0.42, M1 ag 0, HEK293 NFkB inh 19, D1 allo mod -0.87, M1 antag -2.5*, M1 antag confirm 613 and mGluR4 antag 236.
Screening CC1CCc2nc(NC(=O)CN3CCOCC3)sc2C1 (stereo not drawn) returned DAT uptake mod 0.062, M1 ag 0.92, HEK293 NFkB inh 1, D1 allo mod -0.045, M1 antag -4*, Jurkat tox 60K -1, M1 antag confirm 666 and mGluR4 antag 198.
CCC(C)NC(=O)C1CCCN(c2nc(C)cc(OC)n2)C1 (stereo not drawn) was read as DAT uptake mod 0.78.
Screening CCCCNS(=O)(=O)c1ccc2nc(SCC(=O)Nc3sccc3C#N)[nH]c2c1 returned DAT uptake mod -1.3, M1 ag 0.58, HEK293 NFkB inh 16, D1 allo mod -1.7, M1 antag -3.1*, Jurkat tox 60K 23, M1 antag confirm 523 and mGluR4 antag 204.
Screening CCCCS/C(=C(/C#N)C(N)=O)c1cc2c([nH]1)CCCC2 returned DAT uptake mod -0.2, M1 ag 0.18, HEK293 NFkB inh 7, D1 allo mod 0.39, M1 antag -6*, Jurkat tox 60K 16, M1 antag confirm 140* and mGluR4 antag 267.
Screening CCc1nnc(NC(=O)CCN2C(=O)c3ccccc3S2(=O)=O)s1 returned DAT uptake mod 0.011, M1 ag -0.076, HEK293 NFkB inh 8, D1 allo mod -0.93, M1 antag 1.3 and Jurkat tox 60K -3.
CCOc1ccc(NC(=O)C2CC=CCC2C(=O)O)cc1 (stereo not drawn) was read as DAT uptake mod -0.99, M1 ag -0.72, HEK293 NFkB inh 9, D1 allo mod 0.27, M1 antag 0.18 and Jurkat tox 60K -7.
For COC(=O)c1ccc2c(c1)NC1=C(C(=O)CC(C)(C)C1)C(c1ccncc1)N2 (stereo not drawn) the results were M1 ag 0.44, HEK293 NFkB inh 16, D1 allo mod 0.049 and M1 antag 0.033.
For CC(CN1CCCCC1)OC(=O)c1cc2ccccc2o1 (stereo not drawn) the results were DAT uptake mod -0.45, M1 ag -1.1, HEK293 NFkB inh 12, D1 allo mod -0.66, M1 antag -4.7*, Jurkat tox 60K 0, M1 antag confirm 296* and mGluR4 antag 252.
For O=C(NCc1cccs1)c1ccccc1C(=O)NCc1cccs1 the results were DAT uptake mod -0.44, M1 ag -0.15, HEK293 NFkB inh 16, D1 allo mod -0.97, M1 antag 0.17 and Jurkat tox 60K -1.
Screening CCS(=O)(=O)N1CCC(C(=O)NCCN2CCN(Cc3ccccc3)CC2)CC1 returned DAT uptake mod 0.43, M1 ag -0.078, HEK293 NFkB inh -3, D1 allo mod -0.37, M1 antag -3.4*, Jurkat tox 60K -4, M1 antag confirm 519 and mGluR4 antag 201.
Screening CCN1CCCC1CNCc1ccc(Cl)cc1Cl (stereo not drawn) returned DAT uptake mod -1, M1 ag -0.26, HEK293 NFkB inh -12, D1 allo mod -1.2, M1 antag -3.1*, Jurkat tox 60K -1, M1 antag confirm 529* and mGluR4 antag 231.
`CCc1ccccc1NC(=O)C(Cc1cccc(OC)c1OC)c1nn[nH]n1` (stereo not drawn) gave DAT uptake mod 0.21, M1 ag 0.47, HEK293 NFkB inh 10, D1 allo mod -0.41, M1 antag -0.084 and Jurkat tox 60K -6.
Cc1cccc(C2Nc3ccccc3C(=O)N2CCc2ccccc2)n1 (stereo not drawn) was read as DAT uptake mod -0.003, M1 ag -0.64, HEK293 NFkB inh 3, D1 allo mod -1.6, M1 antag -11*, Jurkat tox 60K -1, M1 antag confirm 554 and mGluR4 antag 212.
For Cc1nc2c(c(=O)n1CC1CCCO1)c1nc3ccccc3nc1n2CCC(C)C (stereo not drawn) the results were M1 ag -0.023 and M1 antag 1.1.
Cc1onc(-c2c(Cl)cccc2Cl)c1C(=O)N1CCc2ccccc21 was read as DAT uptake mod -2, M1 ag 0.5, HEK293 NFkB inh 0, D1 allo mod -4.8*, M1 antag -8.3*, Jurkat tox 60K 7, M1 antag confirm 120* and mGluR4 antag 226.
CCN(CC)CCOc1ncnc2c1oc1ccccc12 was read as DAT uptake mod -0.35, M1 ag 0.091, HEK293 NFkB inh 11, D1 allo mod 0.35, M1 antag -1.6*, Jurkat tox 60K -2, M1 antag confirm 584* and mGluR4 antag 198.
For Cc1ccc(CN2CC(C(=O)O)CC2=O)cc1 (stereo not drawn) the results were DAT uptake mod -1.5.
For CCCCCCn1c(SCCC)nc2c1c(=O)[nH]c(=O)n2C the results were DAT uptake mod 0.022, M1 ag -0.69, HEK293 NFkB inh 6, D1 allo mod -0.2, M1 antag -0.12 and Jurkat tox 60K -3.
`Clc1cccc2sc(N3CCN(c4ccccc4)CC3)nc12` gave M1 ag 0.52, HEK293 NFkB inh 9, D1 allo mod 0.31, M1 antag 0.34 and Jurkat tox 60K 2.
Screening CN(C)[C@@H](CO)c1nnc([C@H](CC(=O)O)NC(=O)C2CCNCC2)o1 returned DAT uptake mod -0.011.
`Cc1cccn2c(=O)c3cc(C(=O)NC4CCCCC4)c(=N)n(CCN4CCOCC4)c3nc12` gave M1 ag 1.4, HEK293 NFkB inh 23, D1 allo mod -0.16, M1 antag -2.4*, Jurkat tox 60K -1, M1 antag confirm 461 and mGluR4 antag 199.
Screening C/C(=N\O)C(=O)C(CN1CCCCC1)CN1CCCCC1 returned DAT uptake mod 0.74, M1 ag -0.64, HEK293 NFkB inh 9, D1 allo mod -0.69, M1 antag -0.34 and Jurkat tox 60K 3.
COc1cc2c(=O)n(CC3CCCO3)c(=O)n(CC(=O)Nc3ccc(F)cc3F)c2cc1OC (stereo not drawn) was read as M1 ag -0.61, HEK293 NFkB inh 2, D1 allo mod 0.23, M1 antag 0.77 and Jurkat tox 60K 0.
For OC(CCCCN1CCCCC1)c1ccccc1 (stereo not drawn) the results were DAT uptake mod 1.2, M1 ag 0.2, HEK293 NFkB inh 4, D1 allo mod -0.3, M1 antag 0.086 and Jurkat tox 60K -2.
`Cc1ccc(-n2nnc3c(=O)n(CC(=O)OCc4ccccc4)cnc32)cc1` gave DAT uptake mod 0.063, M1 ag 0.056, HEK293 NFkB inh 8, M1 antag -0.46 and Jurkat tox 60K 0.
`COc1ccc(C2=NO[C@@H]3C(=O)N(c4ccc5c(c4)OCCO5)C(=O)[C@H]23)cc1OC` gave DAT uptake mod -0.45, M1 ag -0.17, HEK293 NFkB inh 4, D1 allo mod -0.77, M1 antag 0.07 and Jurkat tox 60K -5.
CCOC(=O)Nc1ccc2c(c1)N(C(=O)N1CCN(C)CC1)c1ccccc1S2 was read as DAT uptake mod -0.094, M1 ag 0.041, HEK293 NFkB inh 19, D1 allo mod 0.0077, M1 antag -15*, Jurkat tox 60K 1, M1 antag confirm 14* and mGluR4 antag 268.
